This is an account of results in ChEMBL document CHEMBL3046158, “Design, synthesis, and fungicidal activity of macrolactones and macrolactams with a sulfonamide side chain” (J Agric Food Chem, 2008).

Structures are written as SMILES. In brackets after ≈: the same amount, converted by molar mass.

This assay deals with Rhizoctonia solani. Description: Fungicidal activity against Rhizoctonia solani assessed as inhibition of mycelium growth by mycelium growth rate test. The assay is classed as functional, organism-based. In short, it runs like this: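 Mycelial growth rate test on Rhizoctonia solani. Inhibition rates measured at 100, 50, 25, 12.5 and 6.25 µg/mL.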
By EC50 is commonly meant the midpoint of the concentration-response curve. For the compound `O=C1CCCCCCCCCCC(NS(=O)(=O)c2ccccc2)CCCO1` (configuration not stated), the concentration for a half-maximal effect (EC50) came out at 2.4 µg/mL (≈ 6.07 µM). For `Cc1ccc(S(=O)(=O)NC2CCCCCCCCCCC(=O)OCCC2)cc1` (configuration not stated) the value was 3.7 µg/mL (≈ 9.03 µM).

Consider `O=C1CCCCCCCCCCC(NS(=O)(=O)c2ccc(Cl)cc2)CCCO1` (configuration not stated), for which the EC50 worked out at 3.3 µg/mL (≈ 7.67 µM). Take `O=C1CCCCCCCCCCC(NS(=O)(=O)c2cccc([N+](=O)[O-])c2)CCCO1` (configuration not stated): the half-maximal effective concentration (EC50) amounted to 18.7 µg/mL (≈ 42.4 µM). Take `O=C1CCCCCCCCCCC(NS(=O)(=O)c2cc(Cl)ccc2Cl)CCCO1` (configuration not stated): the EC50 turned out to be 28.4 µg/mL (≈ 61.1 µM). For `O=C1CCCCCCCCCCC(NS(=O)(=O)c2ccc(F)cc2)CCCO1` (configuration not stated) the value was 4.5 µg/mL (≈ 10.9 µM); for `O=C1CCCCCCCCCCC(NS(=O)(=O)c2ccccc2Cl)CCCO1` (configuration not stated), 25 µg/mL (≈ 58.1 µM). The same measure for `O=C1CCCCCCCCCCC(NS(=O)(=O)c2ccccc2[N+](=O)[O-])CCCO1` (configuration not stated): 22.3 µg/mL (≈ 50.6 µM). In the case of `COC(=O)c1ccccc1S(=O)(=O)NC1CCCCCCCCCCC(=O)OCCC1` (configuration not stated), the EC50 was determined as 20.9 µg/mL (≈ 46.1 µM). For `O=C1CCCCCCCCCCC(NS(=O)(=O)c2cccs2)CCCO1` (configuration not stated), the EC50 was determined as 5.1 µg/mL (≈ 12.7 µM). As to `O=C1CCCCCCCCCCC(NS(=O)(=O)Cc2ccccc2)CCCO1` (configuration not stated), the EC50 amounted to 52.4 µg/mL (≈ 128 µM). `CS(=O)(=O)NC1CCCCCCCCCCC(=O)OCCC1` (configuration not stated): the EC50 amounted to 12.2 µg/mL (≈ 36.6 µM). For the compound `CC1CCC(NS(=O)(=O)c2ccccc2)CCCCCCCCCCC(=O)O1` (configuration not stated), the EC50 turned out to be 51.3 µg/mL (≈ 125 µM). For `Cc1ccc(S(=O)(=O)NC2CCCCCCCCCCC(=O)OC(C)CC2)cc1` (configuration not stated) the value was 57 µg/mL (≈ 135 µM). The same measure for `CC1CCC(NS(=O)(=O)c2ccc(Cl)cc2)CCCCCCCCCCC(=O)O1` (configuration not stated): 69.6 µg/mL (≈ 157 µM); for `CC1CCC(NS(=O)(=O)c2cccc([N+](=O)[O-])c2)CCCCCCCCCCC(=O)O1` (configuration not stated): 86 µg/mL (≈ 189 µM); for `CC1CCC(NS(=O)(=O)c2cc(Cl)ccc2Cl)CCCCCCCCCCC(=O)O1` (configuration not stated): 30 µg/mL (≈ 62.7 µM). The same measure for `CC1CCC(NS(=O)(=O)c2ccc(F)cc2)CCCCCCCCCCC(=O)O1` (configuration not stated): 25.1 µg/mL (≈ 58.7 µM); for `CC1CCC(NS(=O)(=O)c2ccccc2Cl)CCCCCCCCCCC(=O)O1` (configuration not stated): 37.9 µg/mL (≈ 85.4 µM); for `CC1CCC(NS(=O)(=O)c2ccccc2[N+](=O)[O-])CCCCCCCCCCC(=O)O1` (configuration not stated): 93.3 µg/mL (≈ 205 µM). On to `COC(=O)c1ccccc1S(=O)(=O)NC1CCCCCCCCCCC(=O)OC(C)CC1` (configuration not stated), for which the EC50 was 53.4 µg/mL (≈ 114 µM). Regarding `CC1CCC(NS(=O)(=O)c2cccs2)CCCCCCCCCCC(=O)O1` (configuration not stated), the EC50 is 20.3 µg/mL (≈ 48.8 µM). For `CC1CCC(NS(=O)(=O)Cc2ccccc2)CCCCCCCCCCC(=O)O1` (configuration not stated), the EC50 was 28.2 µg/mL (≈ 66.6 µM). In the case of `CC1CCC(NS(C)(=O)=O)CCCCCCCCCCC(=O)O1` (configuration not stated), the EC50 is 56.4 µg/mL (≈ 162 µM). The same measure for `O=C1CCCCCCCCCCC(NS(=O)(=O)c2ccccc2)CCCN1` (configuration not stated): 55.3 µg/mL (≈ 140 µM); for `Cc1ccc(S(=O)(=O)NC2CCCCCCCCCCC(=O)NCCC2)cc1` (configuration not stated): 13.4 µg/mL (≈ 32.8 µM). For `O=C1CCCCCCCCCCC(NS(=O)(=O)c2ccc(Cl)cc2)CCCN1` (configuration not stated) the value was 19.6 µg/mL (≈ 45.7 µM); for `O=C1CCCCCCCCCCC(NS(=O)(=O)c2cccc([N+](=O)[O-])c2)CCCN1` (configuration not stated), 27.6 µg/mL (≈ 62.8 µM).

In the case of `O=C1CCCCCCCCCCC(NS(=O)(=O)c2cc(Cl)ccc2Cl)CCCN1` (configuration not stated), the EC50 turned out to be 30.4 µg/mL (≈ 65.6 µM).

As for `O=C1CCCCCCCCCCC(NS(=O)(=O)c2ccc(F)cc2)CCCN1` (configuration not stated), the EC50 worked out at 36.7 µg/mL (≈ 89 µM).

In the case of `O=C1CCCCCCCCCCC(NS(=O)(=O)c2ccccc2Cl)CCCN1` (configuration not stated), the EC50 stood at 59.5 µg/mL (≈ 139 µM). Take `O=C1CCCCCCCCCCC(NS(=O)(=O)c2ccccc2[N+](=O)[O-])CCCN1` (configuration not stated): the concentration for a half-maximal effect (EC50) amounted to 21.5 µg/mL (≈ 48.9 µM). For `COC(=O)c1ccccc1S(=O)(=O)NC1CCCCCCCCCCC(=O)NCCC1` (configuration not stated) the value was 12.8 µg/mL (≈ 28.3 µM).

As for `O=C1CCCCCCCCCCC(NS(=O)(=O)c2cccs2)CCCN1` (configuration not stated), the EC50 is 18.3 µg/mL (≈ 45.7 µM). As to `O=C1CCCCCCCCCCC(NS(=O)(=O)Cc2ccccc2)CCCN1` (configuration not stated), the half-maximal effective concentration (EC50) stood at 8.1 µg/mL (≈ 19.8 µM). For the compound `CS(=O)(=O)NC1CCCCCCCCCCC(=O)NCCC1` (configuration not stated), the EC50 came to 45.1 µg/mL (≈ 136 µM). For `O=C1CCCCCCCCCCCN1CCNS(=O)(=O)c1ccccc1` the value was 11.6 µg/mL (≈ 30.5 µM); for `Cc1ccc(S(=O)(=O)NCCN2CCCCCCCCCCCC2=O)cc1`, 8.8 µg/mL (≈ 22.3 µM); for `O=C1CCCCCCCCCCCN1CCNS(=O)(=O)c1ccc(Cl)cc1`, 18.7 µg/mL (≈ 45.1 µM). As for `O=C1CCCCCCCCCCCN1CCNS(=O)(=O)c1cccc([N+](=O)[O-])c1`, the EC50 is 10.7 µg/mL (≈ 25.1 µM).

Consider `O=C1CCCCCCCCCCCN1CCNS(=O)(=O)c1cc(Cl)ccc1Cl`, for which the EC50 came out at 5.3 µg/mL (≈ 11.8 µM). Regarding `COC(=O)Nc1nc2ccccc2[nH]1` [CARBENDAZIM], the EC50 amounted to 1.5 µg/mL (≈ 7.85 µM).
